Assay results reported in ChEMBL document CHEMBL4368879, “Crystallographic and SAR analyses reveal the high requirements needed to selectively and potently inhibit SIRT2 deacetylase and decanoylase” (Medchemcomm, 2019).
Calls of active or inactive are those of the source. The calls are words filed in the database; no cut-off is given here.

Legend:
[1] = target: T1, NAD-dependent protein deacetylase sirtuin-2 (Homo sapiens) (UniProt Q8IXJ6); experiment: Inhibition of recombinant SIRT2 (unknown origin) using RLIK(Ac)AMC as substrate assessed as reduction in deacetylase activity at 100 uM after 2 hrs in presence of NAD+ by fluorescence assay relative to control
T1 sequence (whole entry): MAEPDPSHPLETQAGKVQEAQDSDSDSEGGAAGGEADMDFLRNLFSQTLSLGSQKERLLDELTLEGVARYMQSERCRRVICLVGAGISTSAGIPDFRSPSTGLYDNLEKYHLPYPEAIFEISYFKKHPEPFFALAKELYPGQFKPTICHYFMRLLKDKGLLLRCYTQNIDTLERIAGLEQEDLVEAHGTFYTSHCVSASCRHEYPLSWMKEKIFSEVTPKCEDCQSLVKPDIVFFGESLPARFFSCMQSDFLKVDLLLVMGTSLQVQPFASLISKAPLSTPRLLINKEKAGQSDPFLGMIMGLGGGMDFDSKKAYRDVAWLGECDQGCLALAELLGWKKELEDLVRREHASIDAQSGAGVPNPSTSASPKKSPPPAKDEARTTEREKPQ
How it was run: (§1)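 Fluorogenic sirtuin assay in 25 mM Tris–HCl pH 8.0, 150 mM NaCl, 10% glycerol. Enzyme at 0.1 μM with 10 μM substrate (RLIK(Ac)AMC or ETDK(Ca)AMC) and 400 μM NAD+, 2 h at 25 °C with shaking. Reaction stopped with a trypsin plus 4 mM nicotinamide solution, then 30 min more at 25 °C. Fluorescence read on a plate reader.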

[2] = target: T2, NAD-dependent protein deacetylase sirtuin-2 (Homo sapiens, UniProt Q8IXJ6); experiment: Inhibition of recombinant SIRT2 (unknown origin) using ETDK(Ca)AMC as substrate assessed as reduction in decanoylase activity after 2 hrs in presence of NAD+ by fluorescence assay; how it was run: as §1
T2 sequence (Q8IXJ6 whole entry): T1 sequence (whole entry)

[3] = target: T1, NAD-dependent protein deacetylase sirtuin-2 (Homo sapiens); experiment: Inhibition of recombinant SIRT2 (unknown origin) using ETDK(Ca)AMC as substrate assessed as reduction in decanoylase activity at 100 uM after 2 hrs in presence of NAD+ by fluorescence assay relative to control; how it was run: as §1
[4] = target: T1, NAD-dependent protein deacetylase sirtuin-2 (Homo sapiens); experiment: Inhibition of recombinant SIRT2 (unknown origin) using RLIK(Ac)AMC as substrate assessed as reduction in deacetylase activity at 10 uM after 2 hrs in presence of NAD+ by fluorescence assay relative to control; how it was run: as §1
[5] = target: T1, NAD-dependent protein deacetylase sirtuin-2 (Homo sapiens); experiment: Inhibition of recombinant SIRT2 (unknown origin) using ETDK(Ca)AMC as substrate assessed as reduction in decanoylase activity at 10 uM after 2 hrs in presence of NAD+ by fluorescence assay relative to control; how it was run: as §1
[6] = target: T2, NAD-dependent protein deacetylase sirtuin-2; experiment: Inhibition of recombinant SIRT2 (unknown origin) using RLIK(Ac)AMC as substrate assessed as reduction in deacetylase activity after 2 hrs in presence of NAD+ by fluorescence assay; how it was run: as §1
[7] = target: NAD-dependent protein deacylase sirtuin-6 (Homo sapiens) (UniProt Q8N6T7); experiment: Inhibition of recombinant SIRT6 (unknown origin) using ETDK(Ca)AMC as substrate assessed as reduction in decanoylase activity after 2 hrs in presence of NAD+ by fluorescence assay; how it was run: as §1
[8] = target: T3, NAD-dependent protein deacetylase sirtuin-3, mitochondrial (Homo sapiens) (UniProt Q9NTG7); experiment: Inhibition of recombinant SIRT3 (unknown origin) using ETDK(Ca)AMC as substrate assessed as reduction in decanoylase activity after 2 hrs in presence of NAD+ by fluorescence assay; how it was run: as §1
T3 sequence (whole entry): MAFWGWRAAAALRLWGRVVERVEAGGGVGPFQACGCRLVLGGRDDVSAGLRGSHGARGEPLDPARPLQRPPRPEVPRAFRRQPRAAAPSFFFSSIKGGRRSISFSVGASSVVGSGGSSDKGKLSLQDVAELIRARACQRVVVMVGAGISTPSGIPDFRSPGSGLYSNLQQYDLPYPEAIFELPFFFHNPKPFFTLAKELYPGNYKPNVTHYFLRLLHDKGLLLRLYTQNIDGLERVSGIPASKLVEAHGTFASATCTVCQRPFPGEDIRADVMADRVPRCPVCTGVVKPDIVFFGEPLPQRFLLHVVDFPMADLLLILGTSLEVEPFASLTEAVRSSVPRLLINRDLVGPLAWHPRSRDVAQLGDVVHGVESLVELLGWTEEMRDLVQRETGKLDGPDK

[9] = target: T3, NAD-dependent protein deacetylase sirtuin-3, mitochondrial (Homo sapiens); experiment: Inhibition of recombinant SIRT3 (unknown origin) using RLIK(Ac)AMC as substrate assessed as reduction in deacetylase activity after 2 hrs in presence of NAD+ by fluorescence assay; how it was run: as §1
[10] = target: NAD-dependent protein deacylase sirtuin-5, mitochondrial (Homo sapiens) (UniProt Q9NXA8); experiment: Inhibition of recombinant SIRT5 (unknown origin) using RLIK(Ac)AMC as substrate assessed as reduction in deacetylase activity after 2 hrs in presence of NAD+ by fluorescence assay; how it was run: as §1
[11] = target: T4, NAD-dependent protein deacetylase sirtuin-1 (Homo sapiens) (UniProt Q96EB6); experiment: Inhibition of recombinant SIRT1 (unknown origin) using RLIK(Ac)AMC as substrate assessed as reduction in deacetylase activity after 2 hrs in presence of NAD+ by fluorescence assay; how it was run: as §1
T4 sequence (whole entry): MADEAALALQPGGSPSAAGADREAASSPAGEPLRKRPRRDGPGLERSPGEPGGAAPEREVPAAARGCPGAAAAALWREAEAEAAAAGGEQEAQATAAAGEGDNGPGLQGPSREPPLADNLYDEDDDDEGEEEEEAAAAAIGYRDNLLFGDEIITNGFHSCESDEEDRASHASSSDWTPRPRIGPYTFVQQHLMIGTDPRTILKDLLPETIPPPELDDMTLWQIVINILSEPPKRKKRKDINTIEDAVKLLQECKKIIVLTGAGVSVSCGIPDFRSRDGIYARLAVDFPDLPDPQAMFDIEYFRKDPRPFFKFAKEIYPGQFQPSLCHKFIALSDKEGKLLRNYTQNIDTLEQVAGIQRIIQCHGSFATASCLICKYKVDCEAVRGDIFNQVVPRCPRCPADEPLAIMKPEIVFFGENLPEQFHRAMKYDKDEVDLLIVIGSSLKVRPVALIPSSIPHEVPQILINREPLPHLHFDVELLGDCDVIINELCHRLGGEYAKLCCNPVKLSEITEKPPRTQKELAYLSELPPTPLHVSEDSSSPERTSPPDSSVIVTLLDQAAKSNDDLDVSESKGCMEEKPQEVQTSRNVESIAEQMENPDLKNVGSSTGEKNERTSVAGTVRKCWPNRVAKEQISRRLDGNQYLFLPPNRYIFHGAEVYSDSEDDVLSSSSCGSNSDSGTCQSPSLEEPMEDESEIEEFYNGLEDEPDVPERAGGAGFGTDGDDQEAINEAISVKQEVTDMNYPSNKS

[12] = target: NAD-dependent protein deacylase sirtuin-6 (Homo sapiens) (UniProt Q8N6T7); experiment: Inhibition of recombinant SIRT6 (unknown origin) using RLIK(Ac)AMC as substrate assessed as reduction in deacetylase activity after 2 hrs in presence of NAD+ by fluorescence assay; how it was run: as §1
[13] = target: T4, NAD-dependent protein deacetylase sirtuin-1 (Homo sapiens); experiment: Inhibition of recombinant SIRT1 (unknown origin) using ETDK(Ca)AMC as substrate assessed as reduction in decanoylase activity after 2 hrs in presence of NAD+ by fluorescence assay; how it was run: as §1
[14] = target: NAD-dependent protein deacylase sirtuin-5, mitochondrial (Homo sapiens) (UniProt Q9NXA8); experiment: Inhibition of recombinant SIRT5 (unknown origin) using ETDK(Ca)AMC as substrate assessed as reduction in decanoylase activity after 2 hrs in presence of NAD+ by fluorescence assay; how it was run: as §1

Chain of NAD-dependent protein deacylase sirtuin-5, mitochondrial (Homo sapiens) (Q9NXA8 37-310 limits assumed): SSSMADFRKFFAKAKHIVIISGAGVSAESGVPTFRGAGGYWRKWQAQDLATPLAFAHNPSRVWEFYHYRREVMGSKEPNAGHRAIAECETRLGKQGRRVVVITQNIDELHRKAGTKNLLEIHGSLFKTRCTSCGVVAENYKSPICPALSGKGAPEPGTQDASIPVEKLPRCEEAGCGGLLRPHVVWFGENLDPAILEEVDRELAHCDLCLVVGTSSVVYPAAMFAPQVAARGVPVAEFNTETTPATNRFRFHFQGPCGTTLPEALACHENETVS
Chain of NAD-dependent protein deacylase sirtuin-6 (Homo sapiens) (Q8N6T7 whole entry): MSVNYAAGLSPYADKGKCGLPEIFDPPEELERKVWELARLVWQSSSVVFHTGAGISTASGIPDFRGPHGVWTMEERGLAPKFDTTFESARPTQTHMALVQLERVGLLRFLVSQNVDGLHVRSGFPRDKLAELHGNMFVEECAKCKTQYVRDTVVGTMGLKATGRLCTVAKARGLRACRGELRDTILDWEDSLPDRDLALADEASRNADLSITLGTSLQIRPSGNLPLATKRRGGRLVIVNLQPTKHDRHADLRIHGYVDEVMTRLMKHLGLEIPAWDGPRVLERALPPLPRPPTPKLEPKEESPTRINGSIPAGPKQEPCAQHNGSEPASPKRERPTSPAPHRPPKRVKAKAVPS

inhibition [1]	IC50 [2]	inhibition [3]	inhibition [4]	inhibition [5]	IC50 [6]	inhibition [7]	inhibition [8]	inhibition [9]	inhibition [10]	inhibition [11]	inhibition [12]	inhibition [13]	inhibition [14]	Structure (SMILES)
80%	11.6 µM	53%	70%	38%	1.32 µM	–	–	–	–	–	–	–	–	Cc1cc(C)nc(SCC(=O)Nc2ccc(Sc3ccccc3)cc2)n1
40%	–	23%	5%	4%	–	–	–	–	–	–	–	–	–	Cc1cc(C)nc(SCC(=O)Nc2ccc([S+]([O-])c3ccccc3)cc2)n1 (stereo unspecified)
51%	–	42%	28%	18%	–	–	–	–	–	–	–	–	–	Cc1cc(C)nc(SCC(=O)Nc2ccc(Sc3ccc(C(F)(F)F)cc3)cc2)n1
76%	–	65%	70%	54%	–	–	–	–	–	–	–	–	–	Cc1cccc(Sc2ccc(NC(=O)CSc3nc(C)cc(C)n3)cc2)c1
67%	–	60%	42%	23%	–	–	–	–	–	–	–	–	–	Cc1cc(C)nc(SCC(=O)Nc2ccc(Sc3cccnc3)cc2)n1
63%	–	70%	30%	10%	–	–	–	–	–	–	–	–	–	Cc1ccc(Sc2ccc(NC(=O)CSc3nc(C)cc(C)n3)cc2)cc1
50%	–	18%	8%	5%	–	–	–	–	–	–	–	–	–	Cc1cc(C)nc(SCC(=O)Nc2ccc(S(=O)(=O)c3ccccc3)cc2)n1
73%	62.1 µM	30%	65%	5%	6.65 µM	–	–	–	–	–	–	–	–	Cc1cc(C)nc(SCC(=O)Nc2cccc(Sc3ccccc3)c2)n1
62%	–	58%	50%	18%	–	–	–	–	–	–	–	–	–	Cc1cc(C)nc(SCC(=O)Nc2ccc(Sc3ccsc3)cc2)n1
76%	–	–	53%	32%	–	–	–	–	–	–	–	–	–	Cc1cc(C)nc(SCC(=O)Nc2cccc(COc3ccccc3)c2)n1
53%	–	58%	42%	42%	–	–	–	–	–	–	–	–	–	Cc1cc(C)nc(SCC(=O)Nc2ccc(Sc3cccc4ccccc34)cc2)n1
65%	–	58%	55%	20%	–	–	–	–	–	–	–	–	–	COc1ccc(Sc2ccc(NC(=O)CSc3nc(C)cc(C)n3)cc2)cc1
60%	–	63%	40%	23%	–	–	–	–	–	–	–	–	–	Cc1cc(C)nc(SCC(=O)Nc2ccc(Sc3ccc(OC(F)(F)F)cc3)cc2)n1
85%	8.33 µM	80%	80%	70%	0.7 µM	inactive	inactive	inactive	inactive	inactive	inactive	inactive	inactive	COc1cccc(Sc2ccc(NC(=O)CSc3nc(C)cc(C)n3)cc2)c1
70%	–	38%	51%	23%	–	–	–	–	–	–	–	–	–	Cc1cc(C)nc(SCC(=O)Nc2ccc(Sc3ccc4ccccc4c3)cc2)n1
82%	17.6 µM	77%	72%	72%	0.85 µM	inactive	inactive	inactive	inactive	inactive	inactive	inactive	inactive	Cc1cc(C)nc(SCC(=O)Nc2ccc(Sc3cccc(C(F)(F)F)c3)cc2)n1
5%	–	35%	6%	8%	–	–	–	–	–	–	–	–	–	CC(=O)c1ccc(Sc2ccc(NC(=O)CSc3nc(C)cc(C)n3)cc2)cc1
